In brackets after ≈: the same amount, converted by molar mass.
Legend:
[1] = Protective index against GS radical-induced curcumin depletion at 10 ug/ml irradiated at 100 Gy
Method in brief: (§1)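 Reaction solution: 20 μM curcumin and 15 mM GSH in 60% methanol, with sample at 10 μg/mL. Control had no sample. Solutions were γ-irradiated to generate GS• radicals; doses up to 250 Gy, with PI reported at 100 Gy. Curcumin depletion followed by absorbance at 425 nm against a blank. Protective index (%) derived from depletion with versus without sample.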

[2] = system: Radical scavenging activity; experiment: Antioxidant activity assessed as DPPH radical scavenging activity; assay type: functional
Method in brief: (§2)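 DPPH (100 μM) in absolute methanol, compounds at 0–1000 μg/mL, in triplicate. After 30 min in the dark at room temperature, absorbance read at 515 nm against a blank. Percent decoloration taken relative to a methanol-treated control with DPPH and no sample; IC50 calculated in μg/mL.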

[3] = DPPH radical scavenging activity assessed as ascorbic acid equivalent antioxidant capacity; assay type: functional
Method in brief: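 DPPH IC50 determined as above (100 μM DPPH in methanol, 30 min dark, room temperature, 515 nm). AEAC in mg ascorbic acid/g sample calculated as IC50(ascorbate)/IC50(sample) × 1000.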

[4] = Antioxidant activity assessed as inhibition of glutathione-induced curcumin depletion at 10 ug/ml; assay type: functional; method in brief: as §1
[5] = system: Radical scavenging activity; experiment: Antioxidant activity assessed as DPPH radical scavenging activity at 250 ug/ml; assay type: functional; method in brief: as §2

SMILES | IC50 [2] [µg/mL] | PI [1] [%] | Activity [3] [mg/g] | INH [4] [µM] | Activity [5] [%]
COc1cccc2cc(C(=O)c3ccc(Cl)cc3)c(=S)oc12 | 95.57 (≈ 289 µM) | 25.2 | 40 | – | –
COc1cccc2cc(C(C)=O)c(=S)oc12 | 358.67 (≈ 1530 µM) | – | – | – | –
COc1ccc(C(=O)c2cc3ccccc3oc2=S)cc1 | 1579.25 (≈ 5330 µM) | – | – | – | 6.41
COc1cccc2cc(C(=O)c3ccccc3)c(=S)oc12 | 98.72 (≈ 333 µM) | 10.9 | 38.7 | – | –
COc1cccc2cc(C(=O)c3ccc(C)cc3)c(=S)oc12 | 233.71 (≈ 753 µM) | 3.65 | 16.4 | – | –
CC(=O)c1cc2ccccc2oc1=S | 35.01 (≈ 171 µM) | 45.8 | 111 | 3.27 | –

Further lines, with some results ahead:

IC50 [2] [µg/mL] | SMILES | PI [1] [%] | Activity [3] [mg/g] | INH [4] [µM] | Activity [5] [%]
31.2 (≈ 103 µM) | COc1cccc2cc(C(=O)c3cccs3)c(=S)oc12 | 56.9 | 121 | 2.41 | –
603.43 (≈ 1850 µM) | COc1ccc(C(=O)c2cc3cccc(OC)c3oc2=S)cc1 | – | – | – | –
537.58 (≈ 1790 µM) | O=C(c1ccc(Cl)cc1)c1cc2ccccc2oc1=S | – | – | – | –
1112.83 (≈ 2970 µM) | COc1ccc(C(=O)c2cc3cc(Br)ccc3oc2=S)cc1 | – | – | – | –
850.41 (≈ 2240 µM) | O=C(c1ccc(Cl)cc1)c1cc2cc(Br)ccc2oc1=S | – | – | – | –
551.57 (≈ 1970 µM) | Cc1ccc(C(=O)c2cc3ccccc3oc2=S)cc1 | – | – | – | –

From ChEMBL document CHEMBL1165857, “Novel 3-alkanoyl/aroyl/heteroaroyl-2H-chromene-2-thiones: synthesis and evaluation of their antioxidant activities” (Eur J Med Chem, 2010)
